Assays:
Striatum [1] = experiment: Drug uptake in Sprague-Dawley rat striatum assessed per cm'3 at 37 MBq, iv treated 45 mins after DAT inhibitor GBR-12909 challenge measured after 30 mins; format: ADME, organism-based; settings: in vivo, 0.5 h
How it was run: (§1)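 This was the same rat after its baseline scan. It was pretreated with 1.5 mg/kg GBR12909 45 min before a second 37 MBq tracer injection, and dynamic PET acquisition ran 60 min from injection. Striatal uptake was given as %ID per cm³ for the 15, 30 and 60 min time-frames.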

Striatum [2] = experiment: Drug uptake in Sprague-Dawley rat striatum assessed per cm'3 at 37 MBq, iv after 15 mins; format: ADME, organism-based; settings: in vivo, 0.25 h
How it was run: (§2)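 Baseline small-animal PET in one male Sprague–Dawley rat: 37 MBq (1 mCi) tracer injected, and full dynamic acquisition started at injection and ran 60 min. Images were reconstructed and coregistered with MRI. Striatal uptake was given as %ID per cm³ for the 15, 30 and 60 min time-frames.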

[3] = Ratio of drug uptake in striatum to cerebellum of Sprague-Dawley rat at 37 MBq, iv after 60 mins; format: ADME, organism-based; settings: in vivo, 1 h
How it was run: (§3)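 Male Sprague–Dawley rat, baseline small-animal PET. Tracer given at 37 MBq (1 mCi), specific activity 67 GBq/µmol. Full dynamic scan for 60 min, acquisition starting with tracer injection. Read-out is the striatum/cerebellum radioactivity-concentration ratio, taken at the 15, 30 and 60 min time frames.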

Striatum [4] = experiment: Drug uptake in Sprague-Dawley rat striatum assessed per cm'3 at 37 MBq, iv after 4 mins; format: ADME, organism-based; settings: in vivo
[5] = Ratio of drug uptake in striatum to cerebellum of Sprague-Dawley rat at 37 MBq, iv treated 45 mins after DAT inhibitor GBR-12909 challenge measured after 15 mins; format: ADME, organism-based; settings: in vivo, 0.25 h
How it was run: (§4)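 Same male Sprague–Dawley rat, rescanned after baseline. GBR12909 1.5 mg/kg given 45 min before a second 37 MBq tracer dose. Dynamic acquisition for 60 min, started at injection. Read-out is the striatum/cerebellum radioactivity-concentration ratio at the 15, 30 and 60 min time frames.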

[6] = Ratio of drug uptake in striatum to cerebellum of Sprague-Dawley rat at 37 MBq, iv after 15 mins; format: ADME, organism-based; settings: in vivo, 0.25 h; how it was run: as §3
Striatum [7] = experiment: Drug uptake in Sprague-Dawley rat striatum assessed per cm'3 at 37 MBq, iv after 30 mins; format: ADME, organism-based; settings: in vivo, 0.5 h; how it was run: as §2
[8] = Ratio of drug uptake in striatum to cerebellum of Sprague-Dawley rat at 37 MBq, iv treated 45 mins after DAT inhibitor GBR-12909 challenge measured after 30 mins; format: ADME, organism-based; settings: in vivo, 0.5 h; how it was run: as §4
Striatum [9] = experiment: Drug uptake in Sprague-Dawley rat striatum assessed as reduction of striatal binding potential at 37 MBq, iv treated 45 mins after DAT inhibitor GBR-12909 challenge measured after 15 mins; format: ADME, organism-based; parameters: scale not given: the % may be the effect or the level left; settings: in vivo, 0.25 h
How it was run: (§5)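 The same animal then received 1.5 mg/kg GBR12909 45 min before a second 37 MBq dose, followed by another 60 min scan. Striatal binding potential was read for the 15, 30 and 60 min time-frames, and the reduction was expressed in %.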

Striatum [10] = experiment: Drug uptake in Sprague-Dawley rat striatum assessed per cm'3 at 37 MBq, iv treated 45 mins after DAT inhibitor GBR-12909 challenge measured after 60 mins; format: ADME, organism-based; settings: in vivo, 1 h; how it was run: as §1
Striatum [11] = experiment: Drug uptake in Sprague-Dawley rat striatum assessed per cm'3 at 37 MBq, iv treated 45 mins after DAT inhibitor GBR-12909 challenge measured after 15 mins; format: ADME, organism-based; settings: in vivo, 0.25 h; how it was run: as §1
Striatum [12] = experiment: Drug uptake in Sprague-Dawley rat striatum assessed per cm'3 at 37 MBq, iv after 60 mins; format: ADME, organism-based; settings: in vivo, 1 h; how it was run: as §2
[13] = Ratio of drug uptake in striatum to cerebellum of Sprague-Dawley rat at 37 MBq, iv after 30 mins; format: ADME, organism-based; settings: in vivo, 0.5 h; how it was run: as §3
[14] = Ratio of drug uptake in striatum to cerebellum of Sprague-Dawley rat at 37 MBq, iv treated 45 mins after DAT inhibitor GBR-12909 challenge measured after 60 mins; format: ADME, organism-based; settings: in vivo, 1 h; how it was run: as §4
Striatum [15] = experiment: Drug uptake in Sprague-Dawley rat striatum assessed as reduction of striatal binding potential at 37 MBq, iv treated 45 mins after DAT inhibitor GBR-12909 challenge measured after 60 mins; format: ADME, organism-based; parameters: scale not given: the % may be the effect or the level left; settings: in vivo, 1 h; how it was run: as §5
Striatum [16] = experiment: Drug uptake in Sprague-Dawley rat striatum assessed as reduction of striatal binding potential at 37 MBq, iv treated 45 mins after DAT inhibitor GBR-12909 challenge measured after 30 mins; format: ADME, organism-based; parameters: scale not given: the % may be the effect or the level left; settings: in vivo, 0.5 h; how it was run: as §5
[17] = target: Sodium-dependent dopamine transporter (Homo sapiens, UniProt Q01959); experiment: Inhibition of human dopamine transporter
Chain of Sodium-dependent dopamine transporter (Q01959 whole entry): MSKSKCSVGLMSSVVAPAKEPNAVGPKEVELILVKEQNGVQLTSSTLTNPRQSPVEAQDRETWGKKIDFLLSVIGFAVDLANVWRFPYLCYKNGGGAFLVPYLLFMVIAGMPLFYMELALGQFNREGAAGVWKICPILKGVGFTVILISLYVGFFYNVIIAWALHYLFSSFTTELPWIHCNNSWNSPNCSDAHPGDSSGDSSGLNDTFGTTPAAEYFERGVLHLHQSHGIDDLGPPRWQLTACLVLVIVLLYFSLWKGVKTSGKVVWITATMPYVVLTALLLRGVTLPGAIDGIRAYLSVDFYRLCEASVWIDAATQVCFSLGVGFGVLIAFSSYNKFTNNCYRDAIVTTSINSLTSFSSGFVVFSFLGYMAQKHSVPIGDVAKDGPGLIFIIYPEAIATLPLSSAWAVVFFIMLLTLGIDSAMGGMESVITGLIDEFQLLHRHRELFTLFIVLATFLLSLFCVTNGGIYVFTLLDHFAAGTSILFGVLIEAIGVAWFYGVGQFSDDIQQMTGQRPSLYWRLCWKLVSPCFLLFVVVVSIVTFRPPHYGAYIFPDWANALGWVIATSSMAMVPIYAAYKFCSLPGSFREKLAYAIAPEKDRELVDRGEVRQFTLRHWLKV

SMILES	Activity (Striatum [1])	Activity (Striatum [2])	Ratio [3]	Drug uptake (Striatum [4])	Ratio [5]	Ratio [6]	Activity (Striatum [7])	Ratio [8]	Activity (Striatum [9])	Activity (Striatum [10])	Activity (Striatum [11])	Activity (Striatum [12])	Ratio [13]	Ratio [14]	Activity (Striatum [15])	Activity (Striatum [16])	IC50 [17]
Cc1ccc([C@H]2C[C@@H]3CC[C@H]([C@H]2C(=O)O[11CH3])N3CC#CCF)cc1	1.6 %ID	2 %ID	5	2.22%	1.25	2.4	2.1 %ID	1.67	32%	1.2 %ID	2.1 %ID	2.1 %ID	3.6	1.61	57%	41%	–
COC(=O)[C@H]1[C@@H](c2ccc(C)cc2)C[C@@H]2CC[C@H]1N2CC#CCF	–	–	–	–	–	–	–	–	–	–	–	–	–	–	–	–	3 nM

Source: ChEMBL document CHEMBL1152377, “[(11)C]PR04.MZ, a promising DAT ligand for low concentration imaging: Synthesis, efficient (11)C-O-methylation and initial small animal PET studies” (Bioorg Med Chem Lett, 2009)
